This is an account of results in ChEMBL document CHEMBL3526048, “In vitro metabolism of rivoglitazone, a novel peroxisome proliferator-activated receptor γ agonist, in rat, monkey, and human liver microsomes and freshly isolated hepatocytes” (Drug Metab Dispos, 2011).

The target of one series is T1, Cytochrome P450 1A2 (Homo sapiens, UniProt P05177).
T1 sequence (P05177 whole entry): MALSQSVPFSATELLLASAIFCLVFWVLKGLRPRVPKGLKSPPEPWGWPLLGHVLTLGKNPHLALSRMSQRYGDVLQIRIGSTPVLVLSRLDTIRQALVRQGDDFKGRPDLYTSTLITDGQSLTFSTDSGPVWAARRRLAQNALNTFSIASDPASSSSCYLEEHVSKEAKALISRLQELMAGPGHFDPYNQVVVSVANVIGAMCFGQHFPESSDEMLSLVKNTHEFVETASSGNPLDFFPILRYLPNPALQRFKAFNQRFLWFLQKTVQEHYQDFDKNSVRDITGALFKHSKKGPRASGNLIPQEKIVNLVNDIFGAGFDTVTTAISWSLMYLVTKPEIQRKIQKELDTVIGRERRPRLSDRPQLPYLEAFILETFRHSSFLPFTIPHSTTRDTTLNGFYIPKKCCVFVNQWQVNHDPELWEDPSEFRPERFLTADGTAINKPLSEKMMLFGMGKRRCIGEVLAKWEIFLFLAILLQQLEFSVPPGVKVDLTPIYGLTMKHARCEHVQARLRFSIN
Kind of series: Activity of human CYP1A2 expressed in microsomes isolated from baculovirus infected insect cell assessed as enzyme-mediated compound formation treated with [14C]-rivoglitazone at 20 uM after 2 hrs by radio-HPLC/LC-MS/MS analysis in presence of NADPH-generating system and NADPH-generating system/SAM. It is filed as ADME. A digest of the protocol:
(§1)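 Baculovirus/insect-cell microsomes expressing single human CYPs, 1 mg/ml protein, with 50 mM potassium phosphate (pH 7.4) or 100 mM Tris-HCl (pH 7.5). NADPH-generating system: 2 mM NADP⁺, 20 mM glucose 6-phosphate, 2 units/ml G6PDH, 10 mM MgCl₂. [¹⁴C]rivoglitazone at 20 μM, 2 h at 37°C with shaking. Control used insect-cell control supersomes. Stopped with acetonitrile; supernatant concentrated under nitrogen; metabolites analysed by radio-HPLC, LC-MS and LC-MS/MS.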

Series [1] concerns Liver microsome. Kind of series: Drug level in Sprague-Dawley rat liver microsomes treated with [14C]-rivoglitazone at 20 uM after 2 hrs by radio-HPLC/LC-MS/MS analysis in presence of NADPH-generating system and NADPH-generating system/SAM. The class given is ADME. A digest of the protocol:
(§2)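 Pooled male liver microsomes (1 mg/ml protein; rat from 94 Sprague-Dawley, monkey from 8 cynomolgus, human from 23 donors) were incubated with [¹⁴C]rivoglitazone (20 μM). Buffer: 10 mM potassium phosphate (pH 7.4). Cofactors: NADPH-generating system (2 mM NADP⁺, 20 mM G6P, 2 U/ml G6PDH, 10 mM MgCl₂), with or without 2 mM SAM. Incubation 2 h at 37°C with shaking; controls lacked NADPH system and SAM alone. Acetonitrile stop, radio-HPLC plus LC-MS.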
A general note: Liver microsomes are vesicles of endoplasmic reticulum, rich in cytochrome P450 enzymes.

Another series addresses Cytochrome P450 2C19 (Homo sapiens, UniProt P33261). Kind of series: Activity of human CYP2C19 expressed in microsomes isolated from baculovirus infected insect cell assessed as enzyme-mediated compound formation treated with [14C]-rivoglitazone at 20 uM after 2 hrs by radio-HPLC/LC-MS/MS analysis in presence of NADPH-generating system and NADPH-generating system/SAM. The class given is ADME. Summed up:
as §1

The nature of series [2]: Retention time of the compound by LC-MS/MS analysis. The class given is physicochemical. A digest of the protocol:
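LC-MS/MS used a YMC-Pack ODS-A column (1.5 × 150 mm, 5 μm) at 30°C, 0.1 ml/min. Mobile phase was water and acetonitrile, each with 0.01% TFA. Gradient: 12→60% B over 30 min, →90% B over 5 min, hold 5 min. Detection was UV 220 nm with positive ESI Q-TOF (capillary 3300 V, cone 45 V), collision energy 20 eV and xenon as collision gas.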

In the next series the target is T2, Cytochrome P450 2C8 (Homo sapiens, UniProt P10632).
T2 sequence (P10632 whole entry): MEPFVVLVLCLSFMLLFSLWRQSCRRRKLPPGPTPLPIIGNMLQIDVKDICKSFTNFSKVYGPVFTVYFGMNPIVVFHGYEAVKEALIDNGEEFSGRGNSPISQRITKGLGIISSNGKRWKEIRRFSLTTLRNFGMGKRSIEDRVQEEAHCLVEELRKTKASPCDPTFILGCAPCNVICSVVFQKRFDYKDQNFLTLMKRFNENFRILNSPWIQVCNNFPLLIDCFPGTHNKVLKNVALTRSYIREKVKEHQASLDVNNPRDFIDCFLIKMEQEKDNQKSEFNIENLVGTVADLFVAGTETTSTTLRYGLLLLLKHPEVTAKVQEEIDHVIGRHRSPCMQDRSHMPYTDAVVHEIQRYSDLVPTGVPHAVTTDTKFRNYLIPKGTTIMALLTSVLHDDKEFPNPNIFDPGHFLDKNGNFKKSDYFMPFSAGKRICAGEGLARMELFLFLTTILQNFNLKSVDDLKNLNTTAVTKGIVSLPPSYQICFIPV
Kind of series: Activity of human CYP2C8 expressed in microsomes isolated from baculovirus infected insect cell assessed as enzyme-mediated compound formation treated with [14C]-rivoglitazone at 20 uM after 2 hrs by radio-HPLC/LC-MS/MS analysis in presence of NADPH-generating system and NADPH-generating system/SAM. It is filed as ADME. A digest of the protocol: as §1

The nature of series [3]: Drug level in po dosed monkey liver microsomes treated with [14C]-rivoglitazone. The class given is ADME, organism-based, Macaca mulatta. As to conditions: rhesus monkey, in vivo.
The nature of series [4]: Drug level in cynomolgus monkey liver microsomes treated with [14C]-rivoglitazone at 20 uM after 2 hrs by radio-HPLC/LC-MS/MS analysis in presence of NADPH-generating system and NADPH-generating system/SAM. The class given is ADME, Macaca fascicularis. A digest of the protocol: as §2
Series [5] relates to Liver microsome. Kind of series: Drug level in human liver microsomes treated with [14C]-rivoglitazone at 20 uM after 2 hrs by radio-HPLC/LC-MS/MS analysis in presence of NADPH-generating system and NADPH-generating system/SAM. It is filed as ADME. A digest of the protocol:
as §2

Series [6] concerns Hepatocyte. Put plainly: Drug level in rat hepatocytes treated with [14C]-rivoglitazone at 30 uM after 3 hrs by radio-HPLC/LC-MS/MS analysis in presence of NADPH-generating system and NADPH-generating system/SAM. It is filed as ADME, cell-based.
In a further series the target is Cytochrome P450 3A5 (Homo sapiens, UniProt P20815). Put plainly: Activity of human CYP3A5 expressed in microsomes isolated from baculovirus infected insect cell assessed as enzyme-mediated compound formation treated with [14C]-rivoglitazone at 20 uM after 2 hrs by radio-HPLC/LC-MS/MS analysis in presence of NADPH-generating system and NADPH-generating system/SAM. It is filed as ADME. A digest of the protocol:
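cDNA-expressed human CYP3A5 in baculovirus-insect-cell microsomes (1 mg/ml protein) was incubated with [¹⁴C]rivoglitazone (20 μM) in 50 mM potassium phosphate (pH 7.4) or 100 mM Tris-HCl (pH 7.5). NADPH-generating system: 2 mM NADP⁺, 20 mM glucose 6-phosphate, 2 units/ml G6PDH, 10 mM MgCl₂. Incubation ran 2 h at 37°C with shaking; insect-cell control supersomes served as control. Acetonitrile stop, supernatant concentrated, then radio-HPLC, LC-MS and LC-MS/MS.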

Series [7] relates to Hepatocyte. Kind of series: Drug level in human hepatocytes treated with [14C]-rivoglitazone at 30 uM after 3 hrs by radio-HPLC/LC-MS/MS analysis in presence of NADPH-generating system and NADPH-generating system/SAM. It is filed as ADME, cell-based.
The next series has as its target Cytochrome P450 3A4 (Homo sapiens, UniProt P08684). Kind of series: Activity of human CYP3A4 expressed in microsomes isolated from baculovirus infected insect cell assessed as enzyme-mediated compound formation treated with [14C]-rivoglitazone at 20 uM after 2 hrs by radio-HPLC/LC-MS/MS analysis in presence of NADPH-generating system and NADPH-generating system/SAM. It is filed as ADME.

For a further series, the target named is Cytochrome P450 2C9 (Homo sapiens, UniProt P11712). Put plainly: Activity of human CYP2C9 expressed in microsomes isolated from baculovirus infected insect cell assessed as enzyme-mediated compound formation treated with [14C]-rivoglitazone at 20 uM after 2 hrs by radio-HPLC/LC-MS/MS analysis in presence of NADPH-generating system and NADPH-generating system/SAM. It is filed as ADME.
Chain of Cytochrome P450 2C9 (P11712 whole entry): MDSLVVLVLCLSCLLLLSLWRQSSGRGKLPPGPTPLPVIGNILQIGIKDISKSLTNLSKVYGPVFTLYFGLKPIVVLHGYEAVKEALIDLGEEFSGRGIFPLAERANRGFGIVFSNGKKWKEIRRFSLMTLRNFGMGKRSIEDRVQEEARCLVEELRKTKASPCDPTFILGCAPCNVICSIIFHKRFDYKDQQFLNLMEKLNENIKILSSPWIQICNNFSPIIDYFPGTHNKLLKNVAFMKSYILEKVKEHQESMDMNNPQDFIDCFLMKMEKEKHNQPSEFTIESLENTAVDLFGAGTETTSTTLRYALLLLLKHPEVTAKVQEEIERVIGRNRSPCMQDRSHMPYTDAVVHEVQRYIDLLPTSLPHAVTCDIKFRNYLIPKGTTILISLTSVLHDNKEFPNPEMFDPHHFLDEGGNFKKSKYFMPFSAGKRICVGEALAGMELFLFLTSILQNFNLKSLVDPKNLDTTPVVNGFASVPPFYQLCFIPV

In another series the test system is Plasma. Kind of series: Drug level in po dosed monkey plasma treated with [14C]-rivoglitazone. The class given is ADME, organism-based, Macaca mulatta. As to conditions: rhesus monkey, in vivo.
Series [8] can be described thus: Drug level in po dosed monkey bile treated with [14C]-rivoglitazone. It is filed as ADME, organism-based, Macaca mulatta. Particulars: rhesus monkey, in vivo.
The target in another series is Cytochrome P450 2D6 (Homo sapiens, UniProt P10635). Kind of series: Activity of human CYP2D6 expressed in microsomes isolated from baculovirus infected insect cell assessed as enzyme-mediated compound formation treated with [14C]-rivoglitazone at 20 uM after 2 hrs by radio-HPLC/LC-MS/MS analysis in presence of NADPH-generating system and NADPH-generating system/SAM. The class given is ADME.
Chain of Cytochrome P450 2D6 (P10635 whole entry): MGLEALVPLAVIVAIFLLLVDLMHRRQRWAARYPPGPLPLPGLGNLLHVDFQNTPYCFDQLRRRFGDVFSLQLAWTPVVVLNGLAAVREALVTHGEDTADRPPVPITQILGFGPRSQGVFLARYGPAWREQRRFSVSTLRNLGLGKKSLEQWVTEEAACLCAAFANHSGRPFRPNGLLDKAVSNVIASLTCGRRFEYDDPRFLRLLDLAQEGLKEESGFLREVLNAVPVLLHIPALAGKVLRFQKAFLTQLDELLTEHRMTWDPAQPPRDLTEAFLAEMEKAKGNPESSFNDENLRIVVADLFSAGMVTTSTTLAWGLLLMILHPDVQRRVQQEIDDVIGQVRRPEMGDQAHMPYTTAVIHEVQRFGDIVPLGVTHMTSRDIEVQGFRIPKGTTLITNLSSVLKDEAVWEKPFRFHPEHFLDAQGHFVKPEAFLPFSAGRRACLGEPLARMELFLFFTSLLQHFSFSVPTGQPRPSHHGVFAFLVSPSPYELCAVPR

Chain of Cytochrome P450 2C19 (P33261 whole entry): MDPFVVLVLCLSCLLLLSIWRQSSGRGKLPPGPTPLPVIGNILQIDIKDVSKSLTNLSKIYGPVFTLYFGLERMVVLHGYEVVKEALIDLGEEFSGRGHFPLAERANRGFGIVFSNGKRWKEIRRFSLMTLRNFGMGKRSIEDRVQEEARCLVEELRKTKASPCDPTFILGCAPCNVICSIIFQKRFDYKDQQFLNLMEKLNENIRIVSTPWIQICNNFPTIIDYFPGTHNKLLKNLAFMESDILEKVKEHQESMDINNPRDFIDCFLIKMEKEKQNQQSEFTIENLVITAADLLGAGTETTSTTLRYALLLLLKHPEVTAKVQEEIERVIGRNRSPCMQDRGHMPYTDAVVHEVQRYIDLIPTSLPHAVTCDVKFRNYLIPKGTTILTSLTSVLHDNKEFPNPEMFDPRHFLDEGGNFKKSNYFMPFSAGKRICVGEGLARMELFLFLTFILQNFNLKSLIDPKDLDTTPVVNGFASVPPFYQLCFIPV
Chain of Cytochrome P450 3A5 (P20815 whole entry): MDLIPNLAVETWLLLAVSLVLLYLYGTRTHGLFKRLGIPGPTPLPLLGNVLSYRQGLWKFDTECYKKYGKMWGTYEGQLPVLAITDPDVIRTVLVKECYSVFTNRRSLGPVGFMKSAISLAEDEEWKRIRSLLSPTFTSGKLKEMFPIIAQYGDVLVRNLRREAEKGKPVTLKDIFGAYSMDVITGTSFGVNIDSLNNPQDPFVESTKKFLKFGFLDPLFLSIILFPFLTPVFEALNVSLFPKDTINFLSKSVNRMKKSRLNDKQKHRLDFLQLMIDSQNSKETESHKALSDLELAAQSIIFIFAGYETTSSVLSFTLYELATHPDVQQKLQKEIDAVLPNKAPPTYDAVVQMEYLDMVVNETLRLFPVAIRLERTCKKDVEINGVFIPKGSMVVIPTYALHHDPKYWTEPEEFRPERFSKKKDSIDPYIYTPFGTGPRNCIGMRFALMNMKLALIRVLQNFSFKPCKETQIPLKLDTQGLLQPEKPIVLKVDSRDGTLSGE
Chain of Cytochrome P450 3A4 (P08684 whole entry): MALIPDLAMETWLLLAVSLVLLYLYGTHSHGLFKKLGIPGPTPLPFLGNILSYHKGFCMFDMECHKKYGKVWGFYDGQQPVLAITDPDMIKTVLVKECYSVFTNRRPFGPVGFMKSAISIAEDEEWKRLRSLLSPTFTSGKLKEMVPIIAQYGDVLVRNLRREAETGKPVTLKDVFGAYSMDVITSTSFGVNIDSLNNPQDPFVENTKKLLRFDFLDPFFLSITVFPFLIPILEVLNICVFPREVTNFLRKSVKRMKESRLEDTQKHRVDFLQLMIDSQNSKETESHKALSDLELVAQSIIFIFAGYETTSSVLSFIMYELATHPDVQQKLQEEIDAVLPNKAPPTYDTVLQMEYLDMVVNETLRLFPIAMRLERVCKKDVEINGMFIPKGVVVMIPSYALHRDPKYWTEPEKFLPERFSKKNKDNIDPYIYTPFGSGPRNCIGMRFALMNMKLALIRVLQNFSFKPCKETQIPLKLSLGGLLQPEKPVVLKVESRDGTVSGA

For the compound `COc1ccc2nc(COc3ccc(CC4SC(=O)NC4=O)cc3)[nH]c2c1` (stereo unspecified), the Drug metabolism entry (on Cytochrome P450 1A2; in the series with Liver microsome [1]; on Cytochrome P450 2C19; at Cytochrome P450 2C8; in series [3]; in series [4]) was “metabolite_detected” each time. The Drug metabolism entry in the series with Liver microsome [5], in the series on Hepatocyte [6], on Cytochrome P450 3A5, in the series on Hepatocyte [7], on Cytochrome P450 3A4 and on Cytochrome P450 2C9 was “metabolite_detected” each time. Moreover, the Drug metabolism result (with Plasma; in series [8]; on Cytochrome P450 2D6) was “metabolite_detected” in each case. Further, in [2], the Retention_time is reported as 20.9 min.
